Reference: ChEMBL document CHEMBL4020721 (Eur J Med Chem, 2017)

What was measured:
CYP2C19 [1] = target: T1, CYP2C19 (Homo sapiens, UniProt P33261); assay: Reversible inhibition of CYP2C19 in human liver microsomes at 10 uM after 20 mins in presence of NADPH by LC-MS/MS analysis; type: ADME; conditions: liver microsomes
[2] = Volume of distribution at steady state in Sprague-Dawley rat plasma at 1 mg/kg, iv by UPLC-MS/MS analysis; type: ADME, organism-based; conditions: read-out: Vdss
Procedure, shortened: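 Male Sprague-Dawley rats (180-220 g), fasted overnight with water available, dosed iv (n=2). Blood on heparin collected from 0 to 1440 min. Plasma obtained by centrifugation and stored at -20°C. Proteins precipitated with acetonitrile containing internal standard, then UPLC-MS/MS. Vss taken from the iv data.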

[3] = Clearance in Sprague-Dawley rat plasma at 1 mg/kg, iv by UPLC-MS/MS analysis; type: ADME, organism-based
Procedure, shortened: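 Male Sprague-Dawley rats (180-220 g) were fasted overnight with free access to water. Dosing was intravenous (n=2) or oral at 6 mg/kg (n=3). Heparinized blood was drawn from 0 to 1440 min. Plasma was frozen at -20°C, then precipitated with acetonitrile containing internal standard, centrifuged and analysed by UPLC-MS/MS.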

CYP1A2 = target: T2, CYP1A2 (Homo sapiens, UniProt P05177); assay: Reversible inhibition of CYP1A2 in human liver microsomes at 10 uM after 20 mins in presence of NADPH by LC-MS/MS analysis; type: ADME
T2 sequence (P05177 whole entry): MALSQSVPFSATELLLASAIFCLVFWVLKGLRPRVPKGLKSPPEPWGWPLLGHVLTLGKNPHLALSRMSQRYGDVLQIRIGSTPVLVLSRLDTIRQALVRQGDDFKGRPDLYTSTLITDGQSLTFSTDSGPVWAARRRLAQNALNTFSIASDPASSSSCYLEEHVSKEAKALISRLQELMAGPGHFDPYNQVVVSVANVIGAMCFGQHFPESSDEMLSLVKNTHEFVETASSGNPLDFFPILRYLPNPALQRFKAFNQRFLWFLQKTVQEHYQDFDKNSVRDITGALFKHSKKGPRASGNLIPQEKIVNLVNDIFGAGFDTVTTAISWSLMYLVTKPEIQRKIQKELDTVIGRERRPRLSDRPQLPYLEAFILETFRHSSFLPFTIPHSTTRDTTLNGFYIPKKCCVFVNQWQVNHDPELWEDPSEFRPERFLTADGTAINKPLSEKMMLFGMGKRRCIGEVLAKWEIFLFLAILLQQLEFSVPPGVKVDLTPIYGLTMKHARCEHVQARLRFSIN

CYP2C19 [4] = target: T1, CYP2C19; assay: Time dependent irreversible inhibition of CYP2C19 in human liver microsomes at 10 uM preincubated with compound followed by NADPH addition by LC-MS/MS analysis; type: ADME
Procedure, shortened: (§1)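 HLM (0.2 mg/ml) with 10 µM compound were preincubated 0, 5, 10 or 20 min at 37°C with 1 mM NADPH or PBS. Substrate cocktail (halved concentrations) plus NADPH was then added for 10 min. Metabolites were measured by LC-MS/MS. Kobs is the slope of relative activity versus preincubation time.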

CYP2D6 = CYP2D6 (Homo sapiens, UniProt P10635); assay: Time dependent irreversible inhibition of CYP2D6 in human liver microsomes at 10 uM preincubated with compound followed by NADPH addition by LC-MS/MS analysis; type: ADME; conditions: liver microsomes; procedure, shortened: as §1
[5] = target: Macrophage-stimulating protein receptor (Homo sapiens, UniProt Q04912); assay: Inhibition of RON (unknown origin) using FAM-labeled peptide as substrate preincubated for 5 to 10 mins followed by substrate/ATP addition measured after 30 to 60 mins by mobility shift assay
Procedure, shortened: (§2)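 Caliper mobility-shift assay with FAM-labeled peptide substrate. Buffer: 50 mM HEPES pH 7.5, 0.0015% Brij-35, 10 mM MgCl2, 2 mM DTT, with kinase-specific enzyme levels. […] Incubation was 30-60 min at 28°C, stopped with EDTA buffer. Read-out was % conversion.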

[6] = target: ALK tyrosine kinase receptor (Homo sapiens, UniProt Q9UM73); assay: Inhibition of ALK (unknown origin) using FAM-labeled peptide as substrate preincubated for 5 to 10 mins followed by substrate/ATP addition measured after 30 to 60 mins by mobility shift assay; procedure, shortened: as §2
[7] = target: Vascular endothelial growth factor receptor 1 (Homo sapiens, UniProt P17948); assay: Inhibition of FLT1 (unknown origin) using FAM-labeled peptide as substrate preincubated for 5 to 10 mins followed by substrate/ATP addition measured after 30 to 60 mins by mobility shift assay; procedure, shortened: as §2
[8] = target: Vascular endothelial growth factor receptor 2 (Homo sapiens, UniProt P35968); assay: Inhibition of VEGFR2 (unknown origin) using FAM-labeled peptide as substrate preincubated for 5 to 10 mins followed by substrate/ATP addition measured after 30 to 60 mins by mobility shift assay; procedure, shortened: as §2
[9] = target: Epidermal growth factor receptor (Homo sapiens, UniProt P00533); assay: Inhibition of EGFR (unknown origin) using FAM-labeled peptide as substrate preincubated for 5 to 10 mins followed by substrate/ATP addition measured after 30 to 60 mins by mobility shift assay; procedure, shortened: as §2
[10] = target: Epidermal growth factor receptor (Homo sapiens, UniProt P00533, T790M); assay: Inhibition of EGFR T790M mutant (unknown origin) using FAM-labeled peptide as substrate preincubated for 5 to 10 mins followed by substrate/ATP addition measured after 30 to 60 mins by mobility shift assay; procedure, shortened: as §2
[11] = target: Fibroblast growth factor receptor 1 (Homo sapiens, UniProt P11362); assay: Inhibition of FGFR1 (unknown origin) using FAM-labeled peptide as substrate preincubated for 5 to 10 mins followed by substrate/ATP addition measured after 30 to 60 mins by mobility shift assay; procedure, shortened: as §2
NCI-H1993 [12] = assay: Antitumor activity against human NCI-H1993 cells xenografted in BALB/c athymic nude mouse assessed as tumor growth inhibition at 0.1 mg/kg, po administered once daily for 3 weeks; type: functional; conditions: 504 h, read-out: TGI
Procedure, shortened: (§3)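 BALB/c nude mice, 5-6 weeks old, kept under SPF conditions, received 7×10^6 NCI-H1993 cells s.c. in the right flank. At 150-250 mm³ they were sorted and randomized, n=7 per group, with vehicle controls. Dosing was oral, once daily for 3 weeks. […] Mean±SEM, Student's t-test.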

NCI-H1993 [13] = assay: Antitumor activity against human NCI-H1993 cells xenografted in BALB/c athymic nude mouse assessed as tumor growth inhibition at 1 mg/kg, po administered once daily for 3 weeks; type: functional; conditions: 504 h, read-out: TGI; procedure, shortened: as §3
Mus musculus [14] = assay: Toxicity in BALB/c athymic nude mouse xenografted with human SNU5 cells assessed as body weight loss at 0.3 to 3 mg/kg, po administered once daily for 2 weeks; type: organism-based; conditions: in vivo, 336 h
Procedure, shortened: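 Female/male BALB/c nude mice (5-6 weeks, SPF). NCI-H1993 cells (7×10^6 in 140 µL) or SNU-5 cells (6×10^6 in 200 µL) injected s.c. into the right flank. Dosing started at mean tumour volume 150-250 mm³ (NCI-H1993) or 100-200 mm³ (SNU-5). Randomized, n = 7 (NCI-H1993) or 6 (SNU-5) per group. Oral dosing once daily; vehicle controls. Body weight and signs of toxicity monitored during treatment.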

Mus musculus [15] = assay: Toxicity in BALB/c athymic nude mouse xenografted with human NCI-H1993 cells assessed as apparent toxicity parameters at 0.1 to 10 mg/kg, po administered once daily for 3 weeks; type: organism-based; conditions: in vivo, 504 h

T1 sequence (P33261 whole entry): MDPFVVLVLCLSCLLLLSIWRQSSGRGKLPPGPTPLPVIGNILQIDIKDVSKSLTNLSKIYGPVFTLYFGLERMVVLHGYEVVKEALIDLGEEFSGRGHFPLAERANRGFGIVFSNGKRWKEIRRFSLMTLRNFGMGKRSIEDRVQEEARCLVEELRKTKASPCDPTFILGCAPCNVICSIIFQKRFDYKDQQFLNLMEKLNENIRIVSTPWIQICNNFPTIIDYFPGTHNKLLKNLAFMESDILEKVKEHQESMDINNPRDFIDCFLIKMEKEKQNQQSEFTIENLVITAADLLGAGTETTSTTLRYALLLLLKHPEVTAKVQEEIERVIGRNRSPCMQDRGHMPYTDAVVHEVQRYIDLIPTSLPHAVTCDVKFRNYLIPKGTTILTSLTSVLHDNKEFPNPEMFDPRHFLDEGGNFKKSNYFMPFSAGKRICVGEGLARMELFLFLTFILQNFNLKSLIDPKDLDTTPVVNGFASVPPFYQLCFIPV
Sequence of Epidermal growth factor receptor (Homo sapiens, UniProt P00533) (P00533 whole entry): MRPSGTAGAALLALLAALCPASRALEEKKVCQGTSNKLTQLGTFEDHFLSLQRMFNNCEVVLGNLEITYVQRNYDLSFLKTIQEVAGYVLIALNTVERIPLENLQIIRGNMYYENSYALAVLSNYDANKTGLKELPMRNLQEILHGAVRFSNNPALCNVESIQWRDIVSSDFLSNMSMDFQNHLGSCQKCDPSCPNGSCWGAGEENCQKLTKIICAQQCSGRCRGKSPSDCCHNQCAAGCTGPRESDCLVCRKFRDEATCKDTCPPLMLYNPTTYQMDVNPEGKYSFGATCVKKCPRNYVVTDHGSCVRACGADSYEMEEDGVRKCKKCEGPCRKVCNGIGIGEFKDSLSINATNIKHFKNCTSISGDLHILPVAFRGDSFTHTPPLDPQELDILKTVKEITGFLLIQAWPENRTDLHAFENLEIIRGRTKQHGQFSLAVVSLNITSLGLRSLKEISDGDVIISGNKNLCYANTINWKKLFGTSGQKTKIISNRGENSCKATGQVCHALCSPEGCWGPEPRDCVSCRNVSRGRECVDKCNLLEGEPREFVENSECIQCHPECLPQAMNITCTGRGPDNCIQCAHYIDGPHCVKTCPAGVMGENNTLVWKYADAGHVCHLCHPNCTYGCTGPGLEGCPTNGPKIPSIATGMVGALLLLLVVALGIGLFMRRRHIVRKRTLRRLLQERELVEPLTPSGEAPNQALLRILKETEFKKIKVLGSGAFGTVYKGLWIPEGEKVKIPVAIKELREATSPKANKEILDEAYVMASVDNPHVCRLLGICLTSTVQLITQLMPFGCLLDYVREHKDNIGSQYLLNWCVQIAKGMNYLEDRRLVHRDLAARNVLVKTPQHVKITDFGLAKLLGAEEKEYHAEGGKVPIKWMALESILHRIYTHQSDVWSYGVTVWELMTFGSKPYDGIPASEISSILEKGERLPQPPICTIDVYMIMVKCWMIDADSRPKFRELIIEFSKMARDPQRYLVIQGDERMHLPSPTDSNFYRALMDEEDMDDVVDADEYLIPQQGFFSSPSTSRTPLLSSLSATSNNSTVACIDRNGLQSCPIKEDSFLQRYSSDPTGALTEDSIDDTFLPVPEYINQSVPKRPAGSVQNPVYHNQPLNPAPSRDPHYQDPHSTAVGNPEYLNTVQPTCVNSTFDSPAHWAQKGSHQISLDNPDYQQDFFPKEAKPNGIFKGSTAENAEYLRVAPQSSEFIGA
Sequence of CYP2D6 (P10635 whole entry): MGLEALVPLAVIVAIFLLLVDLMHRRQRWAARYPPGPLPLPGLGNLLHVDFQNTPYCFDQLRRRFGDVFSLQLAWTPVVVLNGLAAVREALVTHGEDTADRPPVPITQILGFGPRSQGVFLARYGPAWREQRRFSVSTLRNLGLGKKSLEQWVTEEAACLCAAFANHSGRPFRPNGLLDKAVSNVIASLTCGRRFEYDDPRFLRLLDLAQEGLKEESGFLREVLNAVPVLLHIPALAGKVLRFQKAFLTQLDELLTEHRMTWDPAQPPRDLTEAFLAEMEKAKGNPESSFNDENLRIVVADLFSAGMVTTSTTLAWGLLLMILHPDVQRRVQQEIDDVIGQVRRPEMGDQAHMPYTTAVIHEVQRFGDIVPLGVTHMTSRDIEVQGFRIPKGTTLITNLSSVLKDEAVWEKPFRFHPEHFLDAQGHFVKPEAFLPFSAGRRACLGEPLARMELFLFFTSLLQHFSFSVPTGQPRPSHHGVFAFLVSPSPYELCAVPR
Sequence of ALK tyrosine kinase receptor (Q9UM73 whole entry): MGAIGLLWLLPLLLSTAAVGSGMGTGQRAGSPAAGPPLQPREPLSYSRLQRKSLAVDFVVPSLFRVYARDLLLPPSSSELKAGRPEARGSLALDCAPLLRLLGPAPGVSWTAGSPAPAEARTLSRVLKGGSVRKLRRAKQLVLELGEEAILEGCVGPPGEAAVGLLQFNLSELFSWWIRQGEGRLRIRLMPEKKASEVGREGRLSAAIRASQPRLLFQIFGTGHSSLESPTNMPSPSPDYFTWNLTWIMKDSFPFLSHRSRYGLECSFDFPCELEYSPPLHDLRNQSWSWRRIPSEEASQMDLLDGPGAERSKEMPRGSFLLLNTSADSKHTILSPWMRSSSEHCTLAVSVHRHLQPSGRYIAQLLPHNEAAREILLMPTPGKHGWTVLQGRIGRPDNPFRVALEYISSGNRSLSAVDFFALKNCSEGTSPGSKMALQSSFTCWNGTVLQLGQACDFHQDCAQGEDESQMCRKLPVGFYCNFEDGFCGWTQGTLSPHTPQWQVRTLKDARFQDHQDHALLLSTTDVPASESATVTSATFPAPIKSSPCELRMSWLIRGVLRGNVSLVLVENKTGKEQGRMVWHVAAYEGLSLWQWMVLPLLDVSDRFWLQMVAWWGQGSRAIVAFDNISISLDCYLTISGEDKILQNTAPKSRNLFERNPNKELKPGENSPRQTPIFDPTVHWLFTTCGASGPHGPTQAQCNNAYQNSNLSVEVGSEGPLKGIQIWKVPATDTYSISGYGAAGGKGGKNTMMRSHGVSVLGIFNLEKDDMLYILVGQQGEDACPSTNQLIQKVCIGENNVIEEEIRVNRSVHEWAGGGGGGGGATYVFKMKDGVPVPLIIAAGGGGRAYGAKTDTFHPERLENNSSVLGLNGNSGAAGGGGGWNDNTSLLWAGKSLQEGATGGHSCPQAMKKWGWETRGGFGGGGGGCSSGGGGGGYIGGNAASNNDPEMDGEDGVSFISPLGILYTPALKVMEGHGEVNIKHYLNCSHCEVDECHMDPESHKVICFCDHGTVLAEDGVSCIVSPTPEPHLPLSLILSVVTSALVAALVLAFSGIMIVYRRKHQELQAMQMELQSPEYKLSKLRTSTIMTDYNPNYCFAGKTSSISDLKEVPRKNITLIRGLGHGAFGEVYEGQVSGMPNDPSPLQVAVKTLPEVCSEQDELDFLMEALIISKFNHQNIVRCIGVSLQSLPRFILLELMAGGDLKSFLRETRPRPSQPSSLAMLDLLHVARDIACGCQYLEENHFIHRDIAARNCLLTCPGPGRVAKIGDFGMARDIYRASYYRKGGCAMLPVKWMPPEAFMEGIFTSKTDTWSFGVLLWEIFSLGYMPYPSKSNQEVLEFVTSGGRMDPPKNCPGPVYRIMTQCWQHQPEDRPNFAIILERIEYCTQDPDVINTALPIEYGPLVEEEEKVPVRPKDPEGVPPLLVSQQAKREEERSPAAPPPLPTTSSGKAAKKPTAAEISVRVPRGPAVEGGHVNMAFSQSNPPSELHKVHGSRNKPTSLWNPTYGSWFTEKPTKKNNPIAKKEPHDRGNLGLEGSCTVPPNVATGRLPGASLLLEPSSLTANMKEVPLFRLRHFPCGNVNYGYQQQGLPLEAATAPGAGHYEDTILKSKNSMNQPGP
Sequence of Epidermal growth factor receptor (Homo sapiens, UniProt P00533, T790M) (P00533 25-1210 T790M limits assumed): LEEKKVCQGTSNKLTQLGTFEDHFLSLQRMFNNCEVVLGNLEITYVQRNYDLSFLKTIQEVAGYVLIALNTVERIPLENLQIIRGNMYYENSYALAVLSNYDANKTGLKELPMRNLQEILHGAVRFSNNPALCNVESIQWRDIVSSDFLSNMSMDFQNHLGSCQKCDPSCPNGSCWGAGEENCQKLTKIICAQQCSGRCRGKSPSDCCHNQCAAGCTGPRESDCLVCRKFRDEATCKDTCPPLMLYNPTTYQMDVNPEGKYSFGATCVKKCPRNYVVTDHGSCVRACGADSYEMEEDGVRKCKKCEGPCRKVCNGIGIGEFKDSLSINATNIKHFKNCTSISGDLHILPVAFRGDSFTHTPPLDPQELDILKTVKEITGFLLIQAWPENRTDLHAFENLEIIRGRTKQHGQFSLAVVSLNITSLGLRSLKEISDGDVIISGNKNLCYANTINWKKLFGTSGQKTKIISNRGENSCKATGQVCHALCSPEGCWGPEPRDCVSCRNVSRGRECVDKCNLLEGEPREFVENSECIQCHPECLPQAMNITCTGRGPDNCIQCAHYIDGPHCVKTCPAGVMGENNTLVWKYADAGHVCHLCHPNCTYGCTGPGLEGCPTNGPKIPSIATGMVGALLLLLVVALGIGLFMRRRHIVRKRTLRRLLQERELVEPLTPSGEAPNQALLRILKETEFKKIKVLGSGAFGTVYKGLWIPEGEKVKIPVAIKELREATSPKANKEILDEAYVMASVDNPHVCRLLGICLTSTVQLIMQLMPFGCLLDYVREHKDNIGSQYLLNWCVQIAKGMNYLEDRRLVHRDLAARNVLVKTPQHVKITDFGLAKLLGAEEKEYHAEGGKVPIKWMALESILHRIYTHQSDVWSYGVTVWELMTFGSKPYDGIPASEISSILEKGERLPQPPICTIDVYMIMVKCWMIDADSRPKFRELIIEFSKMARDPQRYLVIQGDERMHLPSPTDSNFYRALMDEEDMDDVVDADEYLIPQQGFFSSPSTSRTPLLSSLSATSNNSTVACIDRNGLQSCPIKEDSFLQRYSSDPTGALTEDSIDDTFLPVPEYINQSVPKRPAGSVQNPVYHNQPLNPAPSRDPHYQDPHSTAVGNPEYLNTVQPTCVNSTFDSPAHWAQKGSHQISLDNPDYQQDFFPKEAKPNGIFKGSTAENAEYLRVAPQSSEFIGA

- inhibition at 20 min, 10 µM (CYP2C19 [1]): < 50%
- Vd [2]: 2.1 L/kg
- clearance [3]: 9.67 mL/min/kg
- inhibition at 20 min, 10 µM (CYP1A2): < 50%
- inhibition at 10 µM (CYP2C19 [4]): < 50%
- inhibition at 10 µM (CYP2D6): < 50%
- IC50 [5]: 0.731 µM
- IC50 [6]: > 30 µM
- IC50 [7]: > 30 µM
- IC50 [8]: 18.4 µM
- IC50 [9]: > 30 µM
- IC50 [10]: > 30 µM
- IC50 [11]: > 30 µM
SMILES: CC(c1cc2cc(-c3cnn(C)c3)cnc2cc1F)n1nnc2ncc(-c3cnn(CCO)c3)nc21 (stereo in doubt; 14)
- inhibition in vivo at 0.1 mg/kg (NCI-H1993 [12]): 55.5%
- inhibition in vivo at 1 mg/kg (NCI-H1993 [13]): 78.7%
- Activity (Mus musculus [14]): Non-Toxic
- Activity (Mus musculus [15]): Non-Toxic
